{
  "source": "ChEMBL document CHEMBL4229410",
  "about": "“Facile construction of fused benzimidazole-isoquinolinones that induce cell-cycle arrest and apoptosis in colorectal cancer cells” (Bioorg Med Chem, 2018)",
  "key": {"[1]": {"biological_target": "Cyclin-dependent kinase 2 (Homo sapiens, UniProt P24941)", "assay": "Inhibition of full length human CDK2 (M1 to L298 residues) expressed in bacterial expression system assessed as residual activity at 5 uM by KINOMEscan assay relative to control"}, "[2]": {"biological_target": "T1, Platelet-derived growth factor receptor beta (Homo sapiens, UniProt P09619)", "T1 sequence (P09619 whole entry, the tested form may be a part)": "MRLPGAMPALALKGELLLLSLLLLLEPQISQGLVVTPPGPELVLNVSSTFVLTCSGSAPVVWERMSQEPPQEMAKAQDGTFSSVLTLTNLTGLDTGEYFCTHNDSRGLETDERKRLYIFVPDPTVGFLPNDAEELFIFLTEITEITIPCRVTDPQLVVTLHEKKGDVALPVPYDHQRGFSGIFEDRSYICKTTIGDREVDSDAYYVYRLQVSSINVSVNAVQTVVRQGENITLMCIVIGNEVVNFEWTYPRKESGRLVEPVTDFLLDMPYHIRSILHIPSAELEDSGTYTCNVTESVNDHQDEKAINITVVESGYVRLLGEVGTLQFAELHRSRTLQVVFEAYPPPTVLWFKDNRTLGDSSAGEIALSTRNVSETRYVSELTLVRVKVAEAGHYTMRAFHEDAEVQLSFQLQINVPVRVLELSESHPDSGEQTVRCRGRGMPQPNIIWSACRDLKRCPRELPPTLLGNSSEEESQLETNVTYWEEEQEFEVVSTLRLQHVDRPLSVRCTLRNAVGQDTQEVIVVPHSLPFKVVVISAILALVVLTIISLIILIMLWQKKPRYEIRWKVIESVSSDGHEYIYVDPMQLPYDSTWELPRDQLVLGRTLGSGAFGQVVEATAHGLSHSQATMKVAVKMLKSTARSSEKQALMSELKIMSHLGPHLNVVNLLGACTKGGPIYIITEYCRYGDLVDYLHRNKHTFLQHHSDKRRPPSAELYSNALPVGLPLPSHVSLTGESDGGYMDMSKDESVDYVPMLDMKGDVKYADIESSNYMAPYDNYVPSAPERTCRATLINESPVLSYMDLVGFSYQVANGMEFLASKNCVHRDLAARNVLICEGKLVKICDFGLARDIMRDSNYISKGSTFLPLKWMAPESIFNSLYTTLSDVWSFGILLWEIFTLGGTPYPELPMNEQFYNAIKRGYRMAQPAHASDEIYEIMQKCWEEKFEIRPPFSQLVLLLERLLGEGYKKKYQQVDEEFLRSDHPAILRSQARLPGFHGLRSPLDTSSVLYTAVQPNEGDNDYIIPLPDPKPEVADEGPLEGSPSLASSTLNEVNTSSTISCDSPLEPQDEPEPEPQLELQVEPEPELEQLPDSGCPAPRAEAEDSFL", "assay": "Inhibition of human PDGFRB (V582 to Y1009 residues) expressed in bacterial expression system assessed as residual activity at 5 uM by KINOMEscan assay relative to control"}, "SW-620 [3]": {"tested_on": "SW-620", "assay": "Induction of apoptosis in human SW620 cells assessed as necrotic cells at 50 uM after 48 hrs by Annexin-V-FITC/propidium iodide staining based flow cytometry (reference value: 0.9%)", "assay_type": "functional"}, "[4]": {"biological_target": "Dual specificity tyrosine-phosphorylation-regulated kinase 1B (Homo sapiens, UniProt Q9Y463)", "assay": "Inhibition of full length human DYRK1B (M1 to S629 residues) expressed in bacterial expression system assessed as residual activity at 5 uM by KINOMEscan assay relative to control"}, "SW-620 [5]": {"tested_on": "SW-620", "assay": "Induction of apoptosis in human SW620 cells assessed as live cells at 25 uM after 48 hrs by Annexin-V-FITC/propidium iodide staining based flow cytometry (reference value: 97.5%)", "assay_type": "functional"}, "HT-29 [6]": {"tested_on": "HT-29", "assay": "Inhibition of PI3K in human HT-29 cells assessed as reduction in AKT phosphorylation at T308 residue up to 75 uM after 48 hrs by Western blot analysis", "assay_type": "cell-based"}, "HT-29 [7]": {"tested_on": "HT-29", "assay": "Induction of apoptosis in human HT-29 cells assessed as necrotic cells at 50 uM after 48 hrs by Annexin-V-FITC/propidium iodide staining based flow cytometry (reference value: 1.6%)", "assay_type": "functional"}, "Ephrin type-A receptor 2": {"biological_target": "Ephrin type-A receptor 2 (Homo sapiens, UniProt P29317)", "assay": "Inhibition of human EPHA2 (T593 to V891 residues) expressed in bacterial expression system assessed as residual activity at 5 uM by KINOMEscan assay relative to control"}, "[8]": {"biological_target": "Mitogen-activated protein kinase 8 (Homo sapiens, UniProt P45983)", "assay": "Inhibition of full length human JNK1 (M1 to Q384 residues) expressed in mammalian expression system assessed as residual activity at 5 uM by KINOMEscan assay relative to control"}, "[9]": {"biological_target": "Serine/threonine-protein kinase ULK2 (Homo sapiens, UniProt Q8IYT8)", "assay": "Binding affinity to human ULK2 (M1 to S301 residues) expressed in mammalian expression system by KINOMEscan assay"}, "[10]": {"biological_target": "Cyclin-dependent kinase 19 (Homo sapiens, UniProt Q9BWU1)", "sequence (Q9BWU1 whole entry, the tested form may be a part)": "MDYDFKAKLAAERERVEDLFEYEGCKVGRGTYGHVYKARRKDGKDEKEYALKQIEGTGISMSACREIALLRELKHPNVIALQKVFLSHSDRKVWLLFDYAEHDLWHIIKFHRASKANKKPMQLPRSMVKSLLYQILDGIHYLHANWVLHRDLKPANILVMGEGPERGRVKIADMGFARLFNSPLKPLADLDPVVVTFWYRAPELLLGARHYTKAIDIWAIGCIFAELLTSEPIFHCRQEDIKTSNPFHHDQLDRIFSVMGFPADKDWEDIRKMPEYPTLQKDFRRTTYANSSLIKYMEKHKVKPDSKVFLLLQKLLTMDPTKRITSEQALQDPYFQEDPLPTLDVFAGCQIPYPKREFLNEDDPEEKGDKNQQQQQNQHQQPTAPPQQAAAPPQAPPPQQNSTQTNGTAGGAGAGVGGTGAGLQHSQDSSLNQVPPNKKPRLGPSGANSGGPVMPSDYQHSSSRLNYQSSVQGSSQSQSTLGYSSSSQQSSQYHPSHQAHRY", "assay": "Inhibition of human CDK11 (M1 to N360 residues) expressed in bacterial expression system assessed as residual activity at 5 uM by KINOMEscan assay relative to control"}, "[11]": {"biological_target": "Casein kinase I isoform delta (Homo sapiens, UniProt P48730)", "sequence (P48730 whole entry, looked up, the tested form may be a part, canonical isoform)": "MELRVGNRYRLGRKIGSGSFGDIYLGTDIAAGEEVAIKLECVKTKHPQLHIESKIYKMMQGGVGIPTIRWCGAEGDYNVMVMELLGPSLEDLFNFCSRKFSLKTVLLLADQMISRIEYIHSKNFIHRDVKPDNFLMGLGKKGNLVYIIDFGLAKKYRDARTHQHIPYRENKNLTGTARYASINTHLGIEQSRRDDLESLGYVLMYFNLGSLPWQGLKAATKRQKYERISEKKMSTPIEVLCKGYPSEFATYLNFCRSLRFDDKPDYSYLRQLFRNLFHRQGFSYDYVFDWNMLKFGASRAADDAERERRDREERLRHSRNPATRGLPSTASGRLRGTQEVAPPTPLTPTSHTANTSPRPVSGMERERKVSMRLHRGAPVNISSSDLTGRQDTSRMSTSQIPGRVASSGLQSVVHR", "assay": "Inhibition of full length human CSNK1D (M1 to K409 residues) expressed in bacterial expression system assessed as residual activity at 5 uM by KINOMEscan assay relative to control"}, "[12]": {"biological_target": "T1, Platelet-derived growth factor receptor beta", "assay": "Binding affinity to human PDGFRB (V582 to Y1009 residues) expressed in bacterial expression system by KINOMEscan assay"}, "[13]": {"biological_target": "Cyclin-dependent kinase 7 (Homo sapiens, UniProt P50613)", "assay": "Binding affinity to full length human CDK7 (M1 to L344 residues) expressed in mammalian expression system by KINOMEscan assay"}, "[14]": {"biological_target": "Epidermal growth factor receptor (Homo sapiens, UniProt P00533)", "assay": "Binding affinity to partial length human EGFR (R669 to V1011 residues) expressed in bacterial expression system by KINOMEscan assay"}, "[15]": {"biological_target": "Tyrosine-protein kinase ABL1 (Homo sapiens, UniProt P00519, E255K)", "sequence (P00519 whole entry E255K, the tested form may be a part)": "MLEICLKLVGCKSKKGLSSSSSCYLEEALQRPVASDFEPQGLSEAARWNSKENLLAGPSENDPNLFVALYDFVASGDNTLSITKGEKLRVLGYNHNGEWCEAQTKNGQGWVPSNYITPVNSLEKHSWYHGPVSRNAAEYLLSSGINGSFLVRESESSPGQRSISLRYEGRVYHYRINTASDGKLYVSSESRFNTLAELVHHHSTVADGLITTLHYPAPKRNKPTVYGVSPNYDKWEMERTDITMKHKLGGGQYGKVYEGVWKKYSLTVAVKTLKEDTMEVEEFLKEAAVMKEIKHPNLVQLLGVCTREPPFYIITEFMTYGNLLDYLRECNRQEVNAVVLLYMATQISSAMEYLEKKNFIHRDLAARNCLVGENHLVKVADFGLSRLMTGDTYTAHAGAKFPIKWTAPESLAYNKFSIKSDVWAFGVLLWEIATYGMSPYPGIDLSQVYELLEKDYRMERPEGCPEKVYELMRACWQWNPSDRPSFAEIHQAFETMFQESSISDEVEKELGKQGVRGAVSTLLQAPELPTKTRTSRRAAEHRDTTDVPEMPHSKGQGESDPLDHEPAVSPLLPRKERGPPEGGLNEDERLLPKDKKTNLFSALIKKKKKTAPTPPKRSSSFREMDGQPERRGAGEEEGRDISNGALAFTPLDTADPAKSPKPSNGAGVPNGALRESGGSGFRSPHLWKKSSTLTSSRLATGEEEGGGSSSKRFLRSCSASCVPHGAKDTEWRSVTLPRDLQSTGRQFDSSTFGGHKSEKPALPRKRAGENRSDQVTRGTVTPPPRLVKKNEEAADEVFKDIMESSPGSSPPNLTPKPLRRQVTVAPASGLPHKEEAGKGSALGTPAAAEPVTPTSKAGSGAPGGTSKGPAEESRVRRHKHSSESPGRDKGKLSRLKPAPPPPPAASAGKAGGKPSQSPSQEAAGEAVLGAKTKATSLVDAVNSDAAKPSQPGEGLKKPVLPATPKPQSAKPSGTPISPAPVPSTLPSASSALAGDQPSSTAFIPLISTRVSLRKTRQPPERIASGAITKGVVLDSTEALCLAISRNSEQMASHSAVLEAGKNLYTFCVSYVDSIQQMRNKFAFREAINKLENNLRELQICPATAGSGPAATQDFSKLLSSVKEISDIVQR", "assay": "Binding affinity to human phosphorylated ABL1 E255K mutant (S229 to K512 residues) expressed in mammalian expression system by KINOMEscan assay"}, "[16]": {"biological_target": "Serine/threonine-protein kinase mTOR (Homo sapiens) (UniProt P42345)", "assay": "Inhibition of mTOR in human SW620 cells assessed as reduction in 4EBP1 phosphorylation up to 75 uM after 48 hrs by Western blot analysis", "assay_type": "cell-based"}, "HT-29 [17]": {"tested_on": "HT-29", "assay": "Effect on total 4EBP1 expression in human HT-29 cells up to 75 uM after 48 hrs by Western blot analysis", "assay_type": "ADME, cell-based", "settings": "ht-29, 48 h", "procedure,_shortened": "(§1)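 HT29 or SW620 cells were treated at 0, 25, 50 and 75 μM for 48 h and lysed in RIPA with protease and phosphatase inhibitors. Protein was quantified by BCA. 50 μg lysate was run on 8–15% SDS-PAGE and transferred to PVDF. Blocking was 5% BSA/TBST for 2 h; primary antibodies were applied overnight at 4 °C, then HRP secondary 1 h at room temperature.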"}, "SW-620 [18]": {"tested_on": "SW-620", "assay": "Down regulation of CDK1 expression in human SW620 cells after 48 hrs by Western blot analysis", "assay_type": "functional, cell-based", "procedure,_shortened": "as §1"}, "SW-620 [19]": {"tested_on": "SW-620", "assay": "Effect on total mTOR expression in human SW620 cells up to 75 uM after 48 hrs by Western blot analysis", "assay_type": "ADME, cell-based", "settings": "sw-620, 48 h", "procedure,_shortened": "as §1"}, "Angiopoietin-1 receptor": {"biological_target": "Angiopoietin-1 receptor (Homo sapiens, UniProt Q02763)", "assay": "Binding affinity to human TIE2 (N804 to T1112 residues) expressed in bacterial expression system by KINOMEscan assay"}, "[20]": {"biological_target": "Receptor-type tyrosine-protein kinase FLT3 (Homo sapiens) (UniProt P36888)", "sequence (P36888 whole entry, the tested form may be a part)": "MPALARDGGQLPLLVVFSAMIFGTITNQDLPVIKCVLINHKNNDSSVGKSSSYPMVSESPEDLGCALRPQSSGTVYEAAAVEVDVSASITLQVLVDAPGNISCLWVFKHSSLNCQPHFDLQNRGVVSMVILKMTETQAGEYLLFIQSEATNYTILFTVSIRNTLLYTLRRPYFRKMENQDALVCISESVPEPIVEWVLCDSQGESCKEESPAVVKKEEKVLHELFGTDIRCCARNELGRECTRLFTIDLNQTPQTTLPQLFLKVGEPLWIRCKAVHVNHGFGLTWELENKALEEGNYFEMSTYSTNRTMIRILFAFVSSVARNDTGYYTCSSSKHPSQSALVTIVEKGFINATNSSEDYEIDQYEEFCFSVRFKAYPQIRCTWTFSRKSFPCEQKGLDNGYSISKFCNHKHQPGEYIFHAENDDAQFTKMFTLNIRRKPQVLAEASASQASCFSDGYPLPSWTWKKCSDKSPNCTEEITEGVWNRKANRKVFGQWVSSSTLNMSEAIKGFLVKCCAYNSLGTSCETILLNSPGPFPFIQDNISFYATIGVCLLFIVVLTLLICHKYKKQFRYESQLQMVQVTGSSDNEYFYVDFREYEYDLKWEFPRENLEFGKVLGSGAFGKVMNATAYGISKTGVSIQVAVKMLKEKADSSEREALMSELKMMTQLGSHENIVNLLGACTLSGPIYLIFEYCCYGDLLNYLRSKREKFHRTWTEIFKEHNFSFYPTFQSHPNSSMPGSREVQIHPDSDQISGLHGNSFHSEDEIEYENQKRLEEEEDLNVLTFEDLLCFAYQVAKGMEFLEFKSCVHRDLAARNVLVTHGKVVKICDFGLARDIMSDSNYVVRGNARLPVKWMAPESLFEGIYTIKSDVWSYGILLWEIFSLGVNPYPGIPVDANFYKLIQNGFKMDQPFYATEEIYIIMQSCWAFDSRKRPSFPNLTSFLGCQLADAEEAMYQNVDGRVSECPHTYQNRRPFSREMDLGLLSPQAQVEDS", "assay": "Inhibition of human FLT3 (V592 to Y969 residues) expressed in bacterial expression system assessed as residual activity at 5 uM by KINOMEscan assay relative to control"}, "[21]": {"biological_target": "MAP kinase-interacting serine/threonine-protein kinase 1 (Homo sapiens, UniProt Q9BUB5)", "assay": "Inhibition of full length human MKNK1 (M1 to L424 residues) expressed in mammalian expression system assessed as residual activity at 5 uM by KINOMEscan assay relative to control"}, "[22]": {"biological_target": "MAP kinase-activated protein kinase 2 (Homo sapiens, UniProt P49137)", "assay": "Binding affinity to human MAPKAPK2 (V48 to D345 residues) expressed in bacterial expression system by KINOMEscan assay"}, "[23]": {"biological_target": "Serine/threonine-protein kinase mTOR (Homo sapiens) (UniProt P42345)", "assay": "Inhibition of mTOR in human HT-29 cells assessed as reduction in 4EBP1 phosphorylation up to 75 uM after 48 hrs by Western blot analysis", "assay_type": "cell-based"}, "[24]": {"biological_target": "Serine/threonine-protein kinase PAK 2 (Homo sapiens, UniProt Q13177)", "sequence (Q13177 whole entry, the tested form may be a part)": "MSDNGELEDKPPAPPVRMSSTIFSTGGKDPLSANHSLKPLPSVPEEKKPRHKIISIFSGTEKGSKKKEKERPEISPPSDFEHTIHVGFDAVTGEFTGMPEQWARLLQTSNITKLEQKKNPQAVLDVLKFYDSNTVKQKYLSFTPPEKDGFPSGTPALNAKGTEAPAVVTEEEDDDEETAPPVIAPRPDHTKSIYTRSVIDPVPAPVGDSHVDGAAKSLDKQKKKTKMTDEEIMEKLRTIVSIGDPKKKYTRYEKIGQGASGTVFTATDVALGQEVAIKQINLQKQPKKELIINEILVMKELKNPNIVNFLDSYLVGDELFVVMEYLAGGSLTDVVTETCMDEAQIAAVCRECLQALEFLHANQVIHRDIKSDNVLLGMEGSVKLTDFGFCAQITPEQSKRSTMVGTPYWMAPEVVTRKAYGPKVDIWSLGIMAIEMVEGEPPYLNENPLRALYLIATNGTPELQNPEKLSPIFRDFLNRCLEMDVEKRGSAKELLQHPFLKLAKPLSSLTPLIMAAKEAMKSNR", "assay": "Binding affinity to partial length human PAK2 (P151 to R525 residues) expressed in bacterial expression system by KINOMEscan assay"}, "SW-620 [25]": {"tested_on": "SW-620", "assay": "Cell cycle arrest in human SW620 cells assessed as accumulation at S-phase at 50 uM after 48 hrs by propidium iodide staining based flow cytometry (reference value: 43.72%)", "assay_type": "functional"}, "[26]": {"biological_target": "Mitogen-activated protein kinase 11 (Homo sapiens, UniProt Q15759)", "sequence (Q15759 whole entry, the tested form may be a part)": "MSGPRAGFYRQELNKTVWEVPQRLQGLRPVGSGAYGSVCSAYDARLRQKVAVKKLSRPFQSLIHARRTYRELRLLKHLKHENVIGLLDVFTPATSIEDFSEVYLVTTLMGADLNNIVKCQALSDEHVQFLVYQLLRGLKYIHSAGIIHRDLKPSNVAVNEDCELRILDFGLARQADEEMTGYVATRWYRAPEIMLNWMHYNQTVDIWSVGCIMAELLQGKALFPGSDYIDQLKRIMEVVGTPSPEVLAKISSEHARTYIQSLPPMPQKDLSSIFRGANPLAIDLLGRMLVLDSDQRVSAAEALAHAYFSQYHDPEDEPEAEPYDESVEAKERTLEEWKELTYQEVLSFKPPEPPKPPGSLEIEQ", "assay": "Binding affinity to full length human p38beta (M1 to Q364 residues) expressed in bacterial expression system by KINOMEscan assay"}, "HT-29 [27]": {"tested_on": "HT-29", "assay": "Induction of apoptosis in human HT-29 cells assessed as live cells at 25 uM after 48 hrs by Annexin-V-FITC/propidium iodide staining based flow cytometry (reference value: 93.2%)", "assay_type": "functional"}},
  "note": "The source made the active and inactive calls. The rule behind the calls is not given here.",
  "data": [
    {"smiles": "CC(C)CN(C(=O)c1cccnc1)c1c2ccccc2c(=O)n2c1[nH]c1ccccc12", "values": [
      {"measurement": "Activity", "setting": "[1]", "result": 97, "unit": "%"},
      {"measurement": "Activity", "setting": "[2]", "result": 100, "unit": "%"},
      {"measurement": "Activity", "setting": "SW-620 [3]", "result": 5.5, "unit": "%"},
      {"measurement": "Activity", "setting": "[4]", "result": 95, "unit": "%"},
      {"measurement": "Activity", "setting": "SW-620 [5]", "result": 92.1, "unit": "%"},
      {"measurement": "inhibition", "setting": "HT-29 [6]", "result": "Active"},
      {"measurement": "Activity", "setting": "HT-29 [7]", "result": 4.4, "unit": "%"},
      {"measurement": "Activity", "setting": "Ephrin type-A receptor 2", "result": 100, "unit": "%"},
      {"measurement": "Activity", "setting": "[8]", "result": 69, "unit": "%"},
      {"measurement": "Kd", "setting": "[9]", "result": "≥ 5", "unit": "µM"},
      {"measurement": "Activity", "setting": "[10]", "result": 77, "unit": "%"},
      {"measurement": "Activity", "setting": "[11]", "result": 90, "unit": "%"},
      {"measurement": "Kd", "setting": "[12]", "result": "≥ 5", "unit": "µM"},
      {"measurement": "Kd", "setting": "[13]", "result": "≥ 5", "unit": "µM"},
      {"measurement": "Kd", "setting": "[14]", "result": "≥ 5", "unit": "µM"},
      {"measurement": "Kd", "setting": "[15]", "result": "≥ 5", "unit": "µM"},
      {"measurement": "inhibition", "setting": "[16]", "result": "Active"},
      {"measurement": "Activity", "setting": "HT-29 [17]", "result": "Non-Toxic"},
      {"measurement": "Activity", "setting": "SW-620 [18]", "result": "Dose-dependent effect"},
      {"measurement": "Activity", "setting": "SW-620 [19]", "result": "Non-Toxic"},
      {"measurement": "Kd", "setting": "Angiopoietin-1 receptor", "result": "≥ 5", "unit": "µM"},
      {"measurement": "Activity", "setting": "[20]", "result": 98, "unit": "%"},
      {"measurement": "Activity", "setting": "[21]", "result": 97, "unit": "%"},
      {"measurement": "Kd", "setting": "[22]", "result": "≥ 5", "unit": "µM"},
      {"measurement": "inhibition", "setting": "[23]", "result": "Active"},
      {"measurement": "Kd", "setting": "[24]", "result": "≥ 5", "unit": "µM"},
      {"measurement": "Activity", "setting": "SW-620 [25]", "result": 32.39, "unit": "%"},
      {"measurement": "Kd", "setting": "[26]", "result": "≥ 5", "unit": "µM"},
      {"measurement": "Activity", "setting": "HT-29 [27]", "result": 88.4, "unit": "%"}
    ]}
  ]
}
